Measured values from ChEMBL document CHEMBL1158769, “Macrophage activating effects of new alkamides from the roots of Echinacea species” (J Nat Prod, 2005).
Values after ≈ are worked out from the molar mass of the structure shown.

How the values were obtained:
[1] = tested on: RAW264.7; assay: Inhibition of LPS-stimulated NO production in mouse RAW264.7 cells; type: functional; settings: read-out: ID50 (the source's name)
Summary of the method: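 In some runs the compound medium was removed and the cells washed before LPS. Supernatant nitrite measured by Griess reagent at A550. Relative NO = (Exp-OD − Control-OD)/(LPS-OD − Control-OD) × 100%.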

[2] = Toxicity in mouse RAW264.7 cells by MTT assay; type: cell-based; settings: read-out: TD50 (the source's name)
Summary of the method: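 RAW 264.7 cells exposed to a range of alkamide concentrations for 24 h, or for 4 h followed by 24 h in fresh medium. Cells washed, labeled with MTT for 4 h, lysed in DMSO, formazan read at A540. Viability = Exp-OD/Control-OD × 100%, with control at the same cell number.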

SMILES	IC50 [1] [µg/mL]	CC50 [2] [µg/mL]
C/C=C/C=C\CC/C=C/C=C/C(=O)NCC(C)C	6 (≈ 24.3 µM)	50 (≈ 202 µM)
CCCCCCC/C=C/C=C/C(=O)NCC(C)C	6 (≈ 23.9 µM)	12.5 (≈ 49.7 µM)
C/C=C\C=C/CC/C=C/C=C/C(=O)NCC(C)C	6 (≈ 24.3 µM)	50 (≈ 202 µM)
